The source made the active and inactive calls. The calls are words filed in the database; no cut-off is given here.
What was measured:
Assay type in all cases: cell-based
[1] = Cytotoxicity against rat FRT cells at 12 uM after 24 to 72 hrs by trypan blue staining based assay
Summary of the method: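 Wild-type CFTR FRT cells treated with 12 μM compound, with 12 μM PTC124 as the control. Percentages of live and dead cells and cell proliferation were scored at 24, 48 and 72 h after treatment.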

Homo sapiens = species: Homo sapiens; assay: Induction of mutation read through activity at human CFTR G542X mutant premature termination codon UGA transfected in FRT cells assessed as increase in CFTR protein expression at 12 uM incubated for 24 hrs by DAPI-staining based immunofluorescence microscopic analysis
Summary of the method: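 FRT cells stably carrying pTracer vectors with human G542X-CFTR or WT-CFTR cDNA were exposed to 12 μM compound for 24 h. CFTR was detected by immunofluorescence microscopy, with membrane stained red and nuclei stained with DAPI. Untreated G542X cells served as the negative control.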

HeLa = assay: Induction of read through activity at CFTR gene premature termination codon UGA transfected in human HeLa cells assessed as increase in luciferase activity at 12 uM incubated for 24 hrs by steady-glo luciferase reporter gene assay
Summary of the method: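 HeLa cells were transiently transfected with pFLuc-opal (UGA stop) and treated for 24 h at 12 μM, with 12 μM PTC124 as reference. FLuc activity was then measured. pFLuc-WT transfected cells served as the positive control and untreated pFLuc-opal cells as the negative control.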

Row | Structure (SMILES) | Activity [1] | Activity (Homo sapiens) | Activity (HeLa)
1 | O=C(O)c1ccc2nc(-c3ccccc3Cl)[nH]c2c1 | Non-Toxic | Active | Active
2 | O=C(O)c1cccc(-c2noc(-c3ccccc3F)n2)c1 [ATALUREN] | Non-Toxic |  | Active
3 | COC(=O)c1ccc2nc(-c3cc(Cl)cc(Cl)c3)oc2c1 | Non-Toxic |  | Active
4 | O=S(=O)(Oc1ccc(F)cc1F)c1cccc(S(=O)(=O)Oc2ccc(F)cc2F)c1 | Non-Toxic |  | Active
5 | COC(=O)c1csc(COc2cc(Cl)cc(Cl)c2)n1 | Non-Toxic | Active | Active
